ADAM10 inh: inhibits human ADAM10 | O14672 | inhibition, % at 7 µM | 370,000 tested, 0.62% active | recombinant ADAM10, EDANS/DABCYL FRET peptide cleavage, 3 h | AID 720582;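 active = inhibition above a per-campaign cutoff equal to the mean of compounds falling between control-based bounds plus 3 SD, cut at about 20% in these data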;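 note: 0% = DMSO wells while the 100% control is not disclosed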
Target sequence (O14672 214-748 limits assumed): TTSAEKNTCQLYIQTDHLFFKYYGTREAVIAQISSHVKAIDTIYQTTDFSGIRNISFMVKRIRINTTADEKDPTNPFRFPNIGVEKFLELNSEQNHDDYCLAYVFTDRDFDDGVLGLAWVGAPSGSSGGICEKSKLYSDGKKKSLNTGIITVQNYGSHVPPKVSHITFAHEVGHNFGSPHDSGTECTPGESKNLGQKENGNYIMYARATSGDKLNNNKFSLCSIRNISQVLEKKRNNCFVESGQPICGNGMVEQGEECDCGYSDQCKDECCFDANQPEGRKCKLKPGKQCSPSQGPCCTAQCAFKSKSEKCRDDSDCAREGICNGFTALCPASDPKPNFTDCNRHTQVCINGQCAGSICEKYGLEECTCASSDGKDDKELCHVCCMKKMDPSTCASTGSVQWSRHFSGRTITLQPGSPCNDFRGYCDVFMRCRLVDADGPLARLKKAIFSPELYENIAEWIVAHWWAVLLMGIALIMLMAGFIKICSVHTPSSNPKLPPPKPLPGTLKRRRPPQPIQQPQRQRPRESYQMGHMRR
FAS-TE inh: FAS thioesterase (human) inhibition; inhibition, % at 15 µM; P49327; AID 602261; recombinant FAS-TE, OMFH fluorogenic substrate, fluorescence endpoint; 360,000 tested, 0.67% active;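 active = compounds whose normalised, plate-corrected inhibition of enzyme fluorescence in the single-dose primary screen is 50% or more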;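 note: 0% = DMSO with enzyme and 100% = substrate without enzyme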
Arr AP2 block: blocks beta-arrestin peptide binding to AP2 adaptin; FITC-arrestin peptide / GST-AP2 beads, flow cytometry; AP2 beta2 appendage carries R879A mutation; inhibition, % at 10 µM; 340,000 tested, 0.31% active;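 active = inhibition above a set limit, near 3 SD of compounds lacking own fluorescence, cut at about 54% in these data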;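 note: plate controls were DMSO wells for no effect and 5 µM unlabelled arrestin peptide for full effect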
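System: GST-AP2 R879A glutathione beads. Medium: PBS with 0.05% Tween 20 and 0.1% BSA. Also added: FITC-arrestin peptide, 50 nM. Incubation: 12 min plus 1 h, RT. Measured by: high-throughput flow cytometry of beads, ex 488, em 535 nm. Evaluation: percent drop in bead-associated FITC signal.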
CaV13 FRET inh: Primary screen for inhibitors of IQ motif and Ca2+-dependent inactivation inhibitor domain binding in CACNA1D, Förster resonance energy transfer in living cells, …; 340,000 tested, 0.098% active; HEK cells, CFP/YFP FRET ICDI-IQ, plate reader, 10 min; percent FRET-ratio fall versus neutral wells; inhibition, % at 12.3 µM;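 active = mean replicate inhibition of at least 30% and at least 1% of replicates passing that level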;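 note: 0% = median of the neutral control wells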
CendR NRP1 mod: NRP-1/CendR interaction modulation. O14786. FAM-RPARPAR peptide binding to NRP-1, fluorescence polarization. inhibition, % at 25 µM. 360,000 tested, 0.85% active;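 active = inhibition or corrected inhibition above about 18%, plus a signal ratio from 0.5 to 1.5, limit read from the data, passing the limit was not always enough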
ADAM17 inh: inhibitors of human ADAM17; P78536; inhibition, % at 6.95 µM; recombinant ADAM17, EDANS/DABCYL FRET peptide cleavage; 370,000 tested, 0.83% active; AID 720648;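 active = inhibition above the mean of compounds lying between control limits plus 3 SD, set per campaign, cut at about 8.5% in these data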;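 note: 0% = DMSO-only wells as the low control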
FAS-TE conf: confirmation of human fatty acid synthase thioesterase inhibitors. shares compounds with FAS-TE inh. recombinant FAS-TE, OMFH fluorogenic substrate, fluorescence. inhibition, % at 15 µM. 2,300 tested, 45% active;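 active = compounds inhibiting the enzyme by at least 50% at 15 µM in any one of the replicates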;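 note: 0% = enzyme with DMSO only and 100% = wells lacking enzyme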
The depositor's hits bear a star; x = not tested or not shown. This is a sample that favours compounds with a hit; in the whole collection about 2.9% have one here.

SMILES | ADAM10 inh | FAS-TE inh | Arr AP2 block | CaV13 FRET inh | CendR NRP1 mod | ADAM17 inh | FAS-TE conf
Cc1ccc(C(=O)NCC(=O)OCc2nnc(-c3ccc([N+](=O)[O-])cc3)o2)cc1 | -7.4 | 67.9* | x | -4.2 | 3.5 | 0.0 | 53.1*
O=S1(=O)c2ccc(N3CCN(Cc4ccccc4F)CC3)cc2Oc2ccccc2CN1Cc1cn(Cc2ccccc2C(F)(F)F)nn1 | -1.7 | x | x | x | x | 0.3 | x
COc1ccccc1NC(=O)COc1ccc(-c2nn(C)c(=O)c3ccccc23)cc1 | 6.6 | 5.5 | -8.2 | -6.2 | -4.8 | -4.4 | x
CC(NNC(=S)N1CCCCCC1)c1ccc2ccccc2n1 (centres undefined) | -115.2 | -2.5 | x | -9.9 | -3.8 | -25.4 | x
COc1ccc(C2NC(c3ccc(OC)cc3)C(c3ccccc3)C(=O)C2c2ccccc2)cc1 (centres undefined) | 6.1 | 62.2* | 0.1 | -3.2 | 4.4 | 1.4 | 32.5
O=C(OCC#CCSc1nnc(-c2ccccc2Cl)o1)c1ccc(F)cc1 | 3.7 | x | x | x | x | 2.1 | x
COc1cccc(-c2nn(-c3ccc(C)cc3)cc2C(=O)N(C)CC(=O)Nc2cccc(F)c2)c1 | 19.6 | 27.4 | -1.1 | -5.2 | -11.2 | 7.7 | x
O=C(C1=C[C@@H](c2ccc(Br)cc2)C[C@@H](OCCCCO)O1)N1CCN(Cc2ccc3c(c2)OCO3)CC1 | -1.7 | 18.2 | -6.1 | -10.4 | -4.8 | -4.0 | x
O=C1[C@H]2[C@@H](c3ccc(F)cc3)N3C(=O)N(c4cccc(F)c4)C(=O)[C@@]3(Cc3ccc(Cl)cc3)[C@H]2C(=O)N1C1CCCCC1 | -2.4 | 71.2* | -0.9 | -5.2 | 13.3 | -2.5 | 28.4
C=CCN1C(=O)/C(=C/c2ccc(OC(C)=O)c(OCC)c2[N+](=O)[O-])SC1=S | 19.1 | 74.9* | 10.7 | -5.0 | -97.7 | 6.4 | 45.9*
CCOc1ccc(N2C(=O)c3ccccc3NC2(C)CC)cc1 (centres undefined) | -67.6 | -6.7 | -7.8 | -15.4 | -4.3 | -6.2 | x
O=C(N/C(=C/C=C/c1ccccc1)C(=O)N1CCCCC1)c1ccc([N+](=O)[O-])cc1 | 0.7 | 91.8* | 0.9 | -4.9 | 5.4 | 2.9 | 93.5*
O=C(O)c1ccc(Nc2nc(-c3ccc([N+](=O)[O-])cc3)nc3ccccc23)cc1 | 5.4 | 54.9* | -14.8 | -4.0 | -24.5 | 2.2 | 7.2
O=C(Nc1cccc([N+](=O)[O-])c1)NC1CCCCN(Cc2cccc(Cl)c2)C1=O (centres undefined) | -2.9 | x | x | x | x | -0.8 | x
O=C(Nc1nc(-c2ccccc2)c(C(=O)c2ccccc2)s1)c1ccc(S(=O)(=O)N2CCCC2)cc1 | -7.1 | 82.6* | -6.9 | -3.8 | -1.8 | 0.0 | 21.8
COc1ccccc1NS(=O)(=O)c1ccc(N/N=C/c2c(C)nn(-c3ccccc3)c2N2CCCC2)c([N+](=O)[O-])c1 | -0.6 | 63.9* | 5.2 | -5.1 | -1.8 | -1.9 | 16.7
COC(=O)c1cn[nH]c1NC(=S)Nc1ccc(C)cc1Cl | 10.0 | -161.1 | -3.4 | -5.3 | 5.4 | 2.9 | x
O=C(NCC(c1ccco1)N1CCc2ccccc2C1)c1ccc([N+](=O)[O-])cc1 (centres undefined) | -4.1 | 59.8* | 5.2 | -5.8 | -1.8 | 7.4 | 11.3
COc1ccc2[nH]c3c(c2c1)CCN1C(=O)C(CC(=O)NCCC2=CCCCC2)C[C@H](C(=O)N2CCOCC2)[C@@]31CCC1CCCC1 (some centres undefined) | -1.3 | 67.0* | 3.6 | -5.7 | -6.4 | -2.8 | 69.5*
Fc1cccc(-c2c(-c3ccccc3)ncc3cc(F)ccc23)c1 | -5.9 | 22.0 | 2.5 | -9.8 | 12.4 | -0.1 | x
O=C(CN1CC(c2ccccc2)CC1=O)N/N=C/c1cc(Br)ccc1O (centres undefined) | -106.4 | 69.1* | -16.6 | -15.0 | -2.1 | -29.1 | 85.1*
Cc1ccc(NC(=O)CN2C(=O)CSc3ccc(S(=O)(=O)N4CCCCC4)cc32)cc1 | 10.0 | 55.7* | -4.0 | -2.5 | 0.2 | 3.6 | 41.8*
CNC(=O)C1CCC(=O)N1Cc1ccc(C)cc1 (centres undefined) | 7.8 | -5.0 | 1.4 | -4.1 | -6.7 | 7.2 | x
O=C(NNS(=O)(=O)c1ccc([N+](=O)[O-])cc1)c1cnn(-c2ccccc2)c1-n1cccc1 | -9.2 | 65.4* | -15.1 | -4.1 | 1.8 | -4.1 | 74.6*
C[C@H]1CN([C@@H](C)CO)C(=O)CCCn2cc(nn2)CO[C@@H]1CN(C)S(=O)(=O)c1ccc(F)cc1 | -6.3 | x | x | -3.0 | x | -3.7 | x
SMILES | ADAM10 inh | FAS-TE inh | Arr AP2 block | CaV13 FRET inh | CendR NRP1 mod | ADAM17 inh | FAS-TE conf
CCOc1ccc(NC(=S)N2CCc3cc(OC)c(OC)cc3C2COc2ccc3c(C)cc(=O)oc3c2)cc1 (centres undefined) | -197.6 | 77.7* | 17.6 | -4.3 | -4.8 | -57.2 | 6.4
CS(=O)(=O)c1ncc(Cl)c(C(=O)Nc2ccc3ccccc3c2)n1 | 9.9 | 57.1* | -8.3 | -4.3 | -6.9 | 3.8 | 33.4
O=C(NCCN1CCNC1=O)c1ccc2sc([C@@H]3O[C@H](CO)[C@H](O)[C@H](O)[C@H]3O)nc2c1 | -7.5 | -6.4 | x | -2.4 | -4.7 | -4.3 | x
O=C(Nc1ccc(Cl)cc1)c1csc(-c2ccccc2)n1 | 3.8 | 61.3* | 8.0 | -3.4 | -3.0 | -1.2 | 58.8*
COc1cc(OC)c2ccc(=O)oc2c1C(CC(=O)N1CCN(c2ccccc2)CC1)c1ccc2c(c1)OCO2 (centres undefined) | 0.2 | 50.6* | 2.1 | -8.9 | 11.5 | 1.4 | 25.1
O=C1Nc2cc(Cl)c(Cl)cc2N(O)N1c1ccc(Cl)c(Cl)c1 | -9.5 | 61.5* | -3.5 | -6.6 | 22.7 | -5.1 | 66.6*
CC(C)CC(=O)Nc1nc(-c2ccc(S(=O)(=O)N3CCOCC3)cc2)cs1 | -14.2 | 52.5* | 4.0 | -2.8 | 8.9 | -7.4 | 19.7
COc1ccc(NC(=O)N[C@H]2CC[C@@H](CC(=O)NC3CCC3)O[C@@H]2CO)cc1 | -4.4 | x | x | -3.7 | 13.5 | -1.0 | x
CCCCC(=O)Nc1nc(-c2ccc(S(=O)(=O)N3CCOCC3)cc2)cs1 | -27.9 | 87.6* | -5.0 | -6.3 | 2.5 | -11.7 | 91.5*
CC(=O)N(C1CC(C)C(C#N)(C#N)C1(C#N)C#N)N(C)C (centres undefined) | 4.1 | 54.2* | 47.1 | 4.2 | 2.1 | -1.2 | 62.7*
O=[N+]([O-])c1ccc(S(=O)(=O)NN=Cc2ccc(Cl)c(Cl)c2)cc1 | 2.0 | 81.2* | 0.0 | -7.4 | 4.9 | -2.5 | 88.5*
COc1ccc(C(C(=O)N(C)C2CCCC2)N(Cc2ccc(F)cc2)C(=O)c2csc3ccc(Cl)cc23)cc1OC (centres undefined) | 10.9 | x | x | x | x | 4.6 | x
COc1ccccc1-n1c(SCC(=O)Nc2ccccc2C)nc(O)cc1=O | 13.4 | -6.3 | -5.6 | -4.8 | -7.2 | 0.4 | x
CCc1c(Cc2ccccc2)ncn1CCc1ccccc1OC | -1.7 | x | x | -9.1 | x | 0.2 | x
CCc1nc2c(OCc3ccc(Cl)cc3)cccn2c1N(C=O)Cc1ccc(OC)cc1 | 9.4 | 54.2* | x | -3.1 | 0.4 | 2.9 | 62.2*
